“And” between values parts separate entries of the source, which are not always exact repeats. Identical values can stand only once. “Also recorded” adds a separate entry of the source. Like-named read-outs stand apart in the source and are kept apart here.
Tests used:
[1] = test system: human endometrial cancer (HEC1A) cells; assay: MTT cytotoxicity assay, HEC1A; assay type: cell-based; conditions: for IC50: Homo sapiens, HEC-1-A, 48 h, read-out: HEC1A IC50, MTT cell viability, 48 h, n = 3 biological repeats; for Selectivity ratio: IC50 MAD11 divided by IC50 HEC1A
Procedure, shortened: (§1)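 HEC1A (5000/well) and MAD11 (2500/well) cells were seeded and held overnight at 37 °C. Test compound was reconstituted in DMSO and serially diluted in medium to final 160, 80, 40, 20, 10, 5, 2.5 and 1.25 μM, in triplicate, with matched DMSO in all wells. After 48 h, MTT was added for 3 h, formazan solubilised (4 mM HCl, 0.1% NP-40, isopropanol) and absorbance read at 590/620 nm. IC50 was taken against vehicle controls; selectivity = MAD11 IC50 / HEC1A IC50.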

[2] = test system: CALU-1 (lung squamous cell carcinoma); assay: MTT cytotoxicity assay, CALU-1; assay type: cell-based; conditions: Homo sapiens, Calu-1, read-out: Mean IC50 CALU-1
Procedure, shortened: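 Uses the HEC1A MTT protocol: test compound in DMSO, diluted to final 160 down to 1.25 μM in two-fold steps, in triplicate, with equal DMSO in controls. […] CALU-1 was cultured in MEM in place of DMEM. […]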

[3] = 10 mg kg−1 via oral gavage in C57BL/6 mice; cited from earlier work
HEC1A cancer cells = assay: Oxygen consumption rate assay; assay type: cell-based, human; conditions: over 120 minutes, compared to vehicle (DMSO) control, 21 at 20 μM
Procedure, shortened: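 Seahorse XF96 OCR assay. HEC1A cells (15 000/well) adhered 24 h in DMEM, 10% FBS, penicillin/streptomycin at 37 °C, 5% CO₂. Medium was then swapped for unbuffered phenol-red-free DMEM (25 mM glucose, 4 mM glutamine, 1 mM pyruvate, pH 7.4), with 40 min degassing at 37 °C without CO₂. Three baseline reads preceded compound injection; 11 cycles (3 min wait, 3 min mix, 2 min measure) followed. OCR was normalised to the third baseline reading; DMSO served as vehicle control.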

[4] = test system: HEC1A endometrial cancer cells; assay: Thiol rescue experiment; assay type: cell-based, human; conditions: for rescue of cytotoxicity by NAC and GSH pre-treatment: NAC or GSH 2 mM for 40 min; for IC50: Homo sapiens, HEC-1-A; for ΔIC50 (+GSH): IC50 with GSH minus IC50 of compound alone; for ΔIC50 (+NAC): IC50 with NAC minus IC50 of compound alone
Procedure, shortened: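 HEC1A cells were seeded on day 1 (5000/well). On day 2 they were pre-treated 40 min with NAC or GSH, 2 mM in medium neutralised to pH 7.4. Test compound was then added (final 160–1.25 μM serial dilutions, triplicate, equal DMSO), with 48 h incubation. The MTT readout (3 h, absorbance 590/620 nm) followed. IC50 was compared with cells given no thiol.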

[5] = test system: noncancerous human endometrial stromal (MAD11) cells; assay: MTT cytotoxicity assay, MAD11; assay type: cell-based; conditions: MAD11, 48 h, read-out: MAD11 IC50
Procedure, shortened: as §1

[6] = Pharmacokinetic profiling in vivo; design: species or system C57BL/6 mice

| Structure (SMILES) | IC50 [1] | Selectivity ratio [1] | IC50 [5] | also measured |
| --- | --- | --- | --- | --- |
| O=C1C(Cl)=C(NCCN2CCOCC2)C(=O)c2ccccc21 [BH10, 2-chloro-3-[(2-morpholin-4-ylethyl)amino]naphthalene-1,4-dione, reference compound] | 10.2 µM | 2.51 | 25.6 µM | IC50 [2]: 16.7 µM; half-life [3]: 21.6 min; maximum OCR increase (HEC1A cancer cells): up to 200%; rescue of cytotoxicity by NAC and GSH pre-treatment ([4]; HEC1A): rescued; IC50 ([4]; read-out: +GSH IC50 ± SEM): > 80 µM; IC50 ([4]; read-out: +NAC IC50): 58 µM; ΔIC50 (+GSH) [4]: >+69.78 μM; ΔIC50 (+NAC) [4]: +47.78 μM |
| O=C1C(Cl)=C(NCCCN2CCCCC2)C(=O)c2ccccc21 [Compound 21, 2-Chloro-3-((3-(piperidin-1-yl)propyl)amino)-[1,4]-naphthoquinone] | 1.83 µM | 2.62 | 4.79 µM | IC50 [2]: 4.7 µM; maximum OCR increase (HEC1A cancer cells): approximately 280%; decrease of potency with GSH pre-treatment (times) ([4]; HEC1A, GSH 2 mM): 8.7 times; decrease of potency with NAC pre-treatment (times) ([4]; HEC1A, NAC 2 mM): 7.1 times; rescue of cytotoxicity by NAC and GSH pre-treatment ([4]; HEC1A): partially rescued; IC50 ([4]; read-out: +GSH IC50 ± SEM): 16 µM; IC50 ([4]; read-out: +NAC IC50): 13 µM; IC50 ([4]; read-out: Alone IC50): 1.83 µM; ΔIC50 (+GSH) [4]: +14.17 μM; ΔIC50 (+NAC) [4]: +11.17 μM |
| Cc1nc2c(n1CCCN1CCCCC1)C(=O)c1ccccc1C2=O [Compound 44, 2-Methyl-1-(3-(piperidin-1-yl)propyl)-1H-naphtho[2,3-d]imidazole-4,9-dione] | 6.4 µM | 3.6 and 3.59 | 23 µM | IC50 [2]: 15.4 µM; maximum OCR increase (HEC1A cancer cells): 130%; half-life ([6]; C57BL/6, mouse, plasma, po, 20 mg/kg): 26.8 min; half-life longer than BH10 ([6]; oral administration, versus BH10 t1/2 = 21.6 min): 5.2 min; rescue of cytotoxicity by NAC and GSH pre-treatment ([4]; HEC1A): did not rescue; also recorded: unaffected; IC50 ([4]; read-out: +GSH IC50 ± SEM): 7.4 µM; IC50 ([4]; read-out: +NAC IC50): 6.8 µM; IC50 ([4]; read-out: Alone IC50): 6.4 µM; ΔIC50 (+GSH) [4]: +1.00 μM; ΔIC50 (+NAC) [4]: +0.40 μM |
| O=C(Cc1ccccc1)NC1=C(NCCCN2CCCCC2)C(=O)c2ccccc2C1=O [Compound 50, N-(1,4-Dioxo-3-((3-(piperidin-1-yl)propyl)amino)-1,4-dihydronaphthalen-2-yl)-2-phenylacetamide] | 8.8 µM | 4.4 and 4.43 | 39 µM |  |
| O=C1C(Cl)=C(NCCN2CCN(C3=C(Cl)C(=O)c4ccccc4C3=O)CC2)C(=O)c2ccccc21 [Compound 18, 2-Chloro-3-(4-(2-((3-chloro-1,4-dioxo-1,4-dihydronaphthalen-2-yl)amino)ethyl)piperazin-1-yl)-[1,4]-naphthoquinone] | 2.91 µM | 1.17 | 3.4 µM | times more potent than BH10 ([1]; HEC1A IC50 compared with BH10): 3.5 times |
| CCc1nc2c(n1CCCN1CCCCC1)C(=O)c1ccccc1C2=O [Compound 45, 2-Ethyl-1-(3-(piperidin-1-yl)propyl)-1H-naphtho[2,3-d]imidazole-4,9-dione] | 12 µM | 2.92 | 35 µM |  |
| O=C1C(Cl)=C(NCCc2c[nH]c3ccccc23)C(=O)c2ccccc21 [Compound 19, 2-((2-(1H-Indol-3-yl)ethyl)amino)-3-chloronaphthalene-1,4-dione] | 18.6 µM | 2.24 | 40.3 µM |  |
| O=C(O)c1ccc(-n2cc(CNC3=C(Cl)C(=O)c4ccccc4C3=O)nn2)cc1 [Compound 32, 4-(4-(((3-Chloro-1,4-dioxo-1,4-dihydronaphthalen-2-yl)amino)methyl)-1H-1,2,3-triazol-1-yl)benzoic acid] | > 40 µM |  | > 40 µM |  |
| COC(=O)[C@H](CCCCN)NC1=C(Cl)C(=O)c2ccccc2C1=O [Compound 30, Methyl (3-chloro-1,4-dioxo-1,4-dihydronaphthalen-2-yl)-L-lysinate] | 38 µM |  | > 40 µM |  |
| CN(C)CCCNC1=C(Cl)C(=O)c2ccccc2C1=O [Compound 22, 2-Chloro-3-((3-(dimethylamino)propyl)amino)naphthalene-1,4-dione] | 2.36 µM | 2.23 | 5.27 µM |  |
| O=C1C=C(NCCN2CCOCC2)C(=O)c2ccccc21 [Compound 5, 2-((2-Morpholinoethyl)amino)naphthalene-1,4-dione] | > 40 µM |  | > 40 µM |  |

Reference: paper PMC11986672 (RSC Medicinal Chemistry, 2025)
